Experiments:
[1] = target: D(2) dopamine receptor (Bos taurus, UniProt P20288); assay: Compound was tested for inhibition of [3H]spiroperidol binding against Dopamine receptor D2
Summary of the method: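 Washed bovine anterior pituitary membranes (500 μg protein) incubated 20 min at 37 °C with 0.2–0.3 nM [3H]spiroperidol in Tris-HCl pH 7.4, MgSO4, 2 mM EDTA, 0.1% ascorbate.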

[2] = target: T1, D(1A) dopamine receptor (Rattus norvegicus, UniProt P18901); assay: Displacement of [3H]fenoldopam from Dopamine receptor D1 of rat striatum membranes; format: cell membranes, Membrane
T1 sequence (P18901 whole entry): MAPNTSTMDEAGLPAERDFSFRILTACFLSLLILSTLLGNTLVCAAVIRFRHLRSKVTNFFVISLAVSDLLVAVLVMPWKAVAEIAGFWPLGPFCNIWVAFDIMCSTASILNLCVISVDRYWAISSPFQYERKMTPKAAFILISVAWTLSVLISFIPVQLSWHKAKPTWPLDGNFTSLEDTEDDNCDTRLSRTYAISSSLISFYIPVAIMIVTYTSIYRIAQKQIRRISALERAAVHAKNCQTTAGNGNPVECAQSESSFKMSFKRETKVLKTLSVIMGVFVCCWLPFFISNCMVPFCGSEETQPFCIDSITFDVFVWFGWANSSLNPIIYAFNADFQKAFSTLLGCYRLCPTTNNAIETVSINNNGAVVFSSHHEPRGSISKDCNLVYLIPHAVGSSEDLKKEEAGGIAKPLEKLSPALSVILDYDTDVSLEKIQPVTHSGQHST

[3] = target: D(2) dopamine receptor (Bos taurus) (UniProt P20288); assay: Compound was tested for inhibition of [3H]spiroperidol binding against Dopamine receptor D2 at 10e-5 M
Sequence of D(2) dopamine receptor (Bos taurus) (P20288 whole entry): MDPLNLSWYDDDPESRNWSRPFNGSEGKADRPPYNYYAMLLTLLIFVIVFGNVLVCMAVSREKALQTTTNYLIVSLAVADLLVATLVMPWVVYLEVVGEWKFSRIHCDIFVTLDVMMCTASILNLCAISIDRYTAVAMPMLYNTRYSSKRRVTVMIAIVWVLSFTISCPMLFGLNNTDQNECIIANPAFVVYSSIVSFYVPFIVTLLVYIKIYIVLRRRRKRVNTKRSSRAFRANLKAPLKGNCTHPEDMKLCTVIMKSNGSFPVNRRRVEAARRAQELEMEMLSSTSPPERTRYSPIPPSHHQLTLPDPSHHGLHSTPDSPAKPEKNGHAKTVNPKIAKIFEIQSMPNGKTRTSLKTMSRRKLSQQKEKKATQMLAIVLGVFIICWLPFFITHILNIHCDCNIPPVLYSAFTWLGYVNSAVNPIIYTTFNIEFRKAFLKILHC

[4] = target: T1, D(1A) dopamine receptor; assay: Compound was tested for binding affinity against dDopamine receptor D1 using [3H]fenoldopam as a radioligand
[5] = target: D(2) dopamine receptor (Bos taurus) (UniProt P20288); assay: Compound was tested for inhibition of [3H]spiroperidol binding against Dopamine receptor D2 at 10e-5 M; IA= Inactive

Sequence of D(2) dopamine receptor (P20288 whole entry): as above

In the case of `CCCN(CCC)CCc1ccc(O)c(O)c1-c1ccc(O)cc1`, the Ki [1] is reported as 1.8 µM and the Ki [2] is reported as 1740 nM.
`CCCN(CCC)CCc1ccc(O)c(O)c1-c1ccccc1` gave an inhibition [3] of 29% and a Ki [2] of 1940 nM.
With `Oc1cc2c(cc1O)CCNCC2` the Ki [4] was 970 nM.
`Oc1ccc(-c2c(O)c(O)cc3c2CCNCC3)cc1` showed a Ki [2] greater than 3000 nM and an inhibition [5] of less than 20%.
`NCCc1ccc(O)c(O)c1-c1ccc(O)cc1` showed a Ki [2] of 1650 nM and an inhibition [5] of less than 20%.
`NCC1c2cc(O)ccc2-c2c1ccc(O)c2O` (stereo unspecified) was tested, and the Ki [1] was 5.74 µM and the Ki [2] was 43 nM.
`Oc1c(O)c(-c2ccccc2)c2c(c1Cl)CCNCC2` gave an inhibition [3] of 27% and a Ki [2] of 700 nM.
`Oc1cc2c(c(-c3ccccc3)c1O)CCNCC2` was tested, and the Ki [2] was 1790 nM and the inhibition [5] was less than 20%.
Compound `NCC1c2ccccc2-c2c1ccc(O)c2O` (stereo unspecified) has an inhibition [3] of 20% and a Ki [2] of 380 nM.
With `NCCc1ccc(O)c(O)c1-c1ccccc1` the Ki [2] was 1500 nM and the inhibition [5] was less than 20%.
With `Oc1ccc(-c2c(O)c(O)c(Cl)c3c2CCNCC3)cc1` the Ki [2] was 1630 nM and the inhibition [5] was less than 20%.

Reference: ChEMBL document CHEMBL1123459, “Synthesis and dopaminergic binding of 2-aryldopamine analogues: phenethylamines, 3-benzazepines, and 9-(aminomethyl)fluorenes” (J Med Chem, 1986)
